Screens as filed in PubChem BioAssay.
This is a sample that favours compounds with a hit; in the whole collection about 1.5% have one here.
CXCR6 inh: CXCR6 (human) receptor inhibition; CHO-K1 PathHunter CXCR6 beta-arrestin, luminescence; 0.36% of 360,000 active; inhibition, % at 20 µM; AID 602244; in the data active means inhibition above about 34%, passing the limit was not always enough;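 further: antagonist mode with CXCL16 agonist at 10 nM final; 0% = 10 nM CXCL16 with DMSO and 100% = unstimulated wells without agonist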
Target sequence (O00574 whole entry, looked up): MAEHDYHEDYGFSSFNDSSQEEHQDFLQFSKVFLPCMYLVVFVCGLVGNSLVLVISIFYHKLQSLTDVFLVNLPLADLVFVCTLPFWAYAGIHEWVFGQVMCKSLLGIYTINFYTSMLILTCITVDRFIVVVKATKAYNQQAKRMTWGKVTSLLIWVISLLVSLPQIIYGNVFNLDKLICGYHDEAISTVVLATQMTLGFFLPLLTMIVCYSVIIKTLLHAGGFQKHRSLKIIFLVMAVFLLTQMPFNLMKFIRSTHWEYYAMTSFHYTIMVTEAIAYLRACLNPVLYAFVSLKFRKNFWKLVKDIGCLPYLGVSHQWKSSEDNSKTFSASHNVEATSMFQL
hiPSC survival: increases survival of single human iPS cells. AID 602274. hiPSC single-cell survival, ATPlite luminescence; 100% = ROCK inhibitor wells, 0% = DMSO. 0.044% of 360,000 active. survival enhancement, % at 20 µM; in the data active means survival enhancement above about 18%;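 further: cells exposed to compounds for 16 hours before the ATP read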
CCR6 antagonist: antagonists of human CCR6 receptor; CHO-K1 CCR6 PathHunter beta-arrestin, luminescence, CCL20-stimulated; 0.49% of 340,000 active; AID 493098; P51684; inhibition, % at 20 µM;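 active means compounds whose inhibition of the agonist-driven luminescence signal at 20 µM reaches about 50%, limit read from the data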;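 further: cells stimulated with CCL20 at 14 nM final; plate controls were DMSO with CCL20 for no effect and DMSO without agonist for full effect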
Target sequence (P51684 whole entry, looked up): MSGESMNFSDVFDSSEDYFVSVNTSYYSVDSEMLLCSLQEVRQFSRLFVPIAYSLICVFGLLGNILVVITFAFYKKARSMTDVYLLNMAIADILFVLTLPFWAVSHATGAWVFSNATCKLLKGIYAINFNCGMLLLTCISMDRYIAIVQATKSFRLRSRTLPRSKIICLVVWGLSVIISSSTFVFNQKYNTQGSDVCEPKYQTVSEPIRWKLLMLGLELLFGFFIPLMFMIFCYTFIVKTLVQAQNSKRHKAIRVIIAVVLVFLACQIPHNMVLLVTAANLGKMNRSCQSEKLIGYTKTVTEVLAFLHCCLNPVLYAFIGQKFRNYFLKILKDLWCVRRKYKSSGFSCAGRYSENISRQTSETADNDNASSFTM
APJ antag: antagonists of human APJ apelin receptor | P35414 | CHO-K1 APJ beta-arrestin complementation, luminescence | inhibition, % at 20 µM | 0.32% of 330,000 active;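 active means inhibition above about 40% at 20 µM, limit read from the data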;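 further: cells challenged with 10 nM apelin-13 agonist together with compound; plate controls were apelin-13 plus DMSO wells for no effect and DMSO wells lacking apelin-13 for full effect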
APJ agonist: agonists of human APJ apelin receptor; CHO-K1 APJ PathHunter beta-arrestin, luminescence; 0% DMSO wells, 100% apelin; 0.11% of 330,000 active; AID 2520; activation, % at 20 µM; P35414;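 active means activation more than six SD over the plate average, tested at 20 µM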;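 further: 0% = DMSO alone and 100% = apelin-13 at 10 nM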
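Material: engineered CHO-K1 APJ arrestin reporter cells; amount: 1000 CHO-K1 reporter cells seeded per well; incubation: compound stimulation 90 min at 25 °C, detection 60 min; signal: luminescent beta-gal fragment complementation, chemiluminescent substrate; read-out basis: APJ agonist activity; controls: DMSO-only wells as negative, 10 nM Apelin-13 as positive control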
EBI2 block: antagonists of human EBI2 receptor. P32249. EBI2 beta-arrestin recruitment, luminescence, 7a,25-OHC stimulated. inhibition, % at 5 µM. 0.81% of 360,000 active; in the data active means inhibition above about 38%;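 further: enzyme fragment complementation signal reports receptor beta-arrestin coupling in cells; 0% = agonist plus DMSO wells and 100% = wells without agonist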
EBI2 antag conf: confirmation of human EBI2 receptor antagonists; EBI2 beta-arrestin luminescence, 7a,25-OHC antagonism; 29% of 2,400 active; AID 651997; inhibition, % at 5 µM; shares compounds with EBI2 block;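 active means inhibition of at least 50%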
EBI2 agonist: counter-screen for EBI2 antagonists: EBI2 agonist activity; shares compounds with EBI2 block; EBI2-expressing cells, agonist mode, luminescence, 60 min; 0% vehicle, 100% 7α,25-dihydroxycholesterol control; activation, % at 5 µM; 2,400 tested, under 10 active; AID 652000;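 active means activation of at least 50%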
bGal counter: inhibits E. coli beta-galactosidase, counter-screen for EBI2 antagonists; 1% of 2,400 active; shares compounds with EBI2 block; inhibition, % at 5 µM; purified beta-galactosidase, luminescent Galacton Star, 15 min;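 active means replicate-average signal at least 3 plate SD below neutral wells, shown as high inhibition, flagging enzyme-inhibiting false positives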;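 further: 0% = DMSO wells with enzyme and 100% = wells lacking enzyme; higher means stronger loss of beta-gal luminescence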
Starred values were filed as active, the others as inactive; / = no result shown.

SMILES | CXCR6 inh | hiPSC survival | CCR6 antagonist | APJ antag | APJ agonist | EBI2 block | EBI2 antag conf | EBI2 agonist | bGal counter
COC(=O)c1cc(=O)n(Cc2ccc3c(c2)OCO3)c(=Nc2ccc(F)cc2)s1 | 7 | -3 | 11 | 4 | -5 | 66* | 34 | 1 | 6
Cc1ccc(/C=C/C(=O)c2ccc(N3CCOCC3)cc2)s1 | -2 | -2 | -3 | 9 | -3 | 65* | 43 | -1 | -9
Cc1ccc(CNC(=O)C2CCN(S(=O)(=O)c3ccc(Br)s3)CC2)cc1 | 0 | 0 | 19 | -10 | 3 | 92* | 61* | -1 | -6
CC(C)C[C@@H](CN1CCC[C@@H]1CN1C(=S)NC[C@@H]1Cc1ccccc1)N1C[C@H](Cc2ccc(O)cc2)N(CCc2ccccc2)C1=S | -1 | -3 | / | / | / | 37* | 5 | 1 | 7
COc1c(F)cccc1C1=CC(=O)C[C@H](c2ccc(F)cc2)C1 | 6 | -3 | / | / | / | 10 | / | / | /
COc1cc(OC)cc(C(=O)Nn2c(C)nc3ccccc3c2=O)c1 | -6 | -1 | 0 | 3 | -1 | -1 | / | / | /
Cn1cnnc1SCC(=O)Nc1ccc(S(N)(=O)=O)cc1 | 0 | -1 | 4 | 16 | -5 | -1 | / | / | /
O=C(NCCCN1C(=O)c2ccccc2C1=O)OCc1ccccc1 | 0 | 0 | 9 | / | / | -6 | / | / | /
COc1ccccc1N(CCC#N)C(=S)Nc1ccc(S(=O)(=O)N2CCOCC2)cc1 | -1 | 5 | 0 | -5 | -6 | 2 | / | / | /
COc1ccc(-n2c(Cc3cccn3C)nnc2SCC(=O)N2CCCc3ccccc32)cc1 | 4 | 0 | 4 | 11 | -4 | 38* | 35 | 0 | 6
CCOC(=O)/C(C#N)=C/c1c(Oc2cccc(C)c2)nc2ccccn2c1=O | 6 | 1 | 5 | -5 | 0 | 36 | / | / | /
FC(F)(F)c1ccccc1Cc1c(-c2cccc(Br)c2)nc2ccc(Cl)cn12 | 11 | -1 | / | / | / | 8 | / | / | /
O=C(NCC(=O)N(c1cccc(F)c1)C(C(=O)NC1CCCC1)c1cccnc1)c1ccco1 (stereo not drawn) | 0 | -1 | 3 | 11 | 0 | 4 | / | / | /
O=C(C[C@H]1C/C=C\C[C@@H](Cc2ccc(F)cc2)C(=O)OC[C@@H]2CCCN2C1=O)NCCO | 0 | 2 | 8 | 2 | 1 | -4 | / | / | /
CCc1ccccc1NC(=O)CN1CCN(C(=O)C2CCN(C(=O)/C=C/c3ccccc3)CC2)CC1 | -1 | 1 | 7 | 6 | 0 | 77* | 52* | 1 | 1
Cc1ccc(NC(=O)N2CCC(c3ccccc3)C2)cc1C (stereo not drawn) | 6 | 0 | 8 | -4 | 0 | 73* | 63* | 0 | 0
O=C1NCCCC1C(=O)N/N=C/c1cc([N+](=O)[O-])ccc1O (stereo not drawn) | 17 | 0 | 45 | 15 | -4 | 2 | / | / | /
CC(C)Nc1ncnc2c1ncn2[C@H]1CN(Cc2ccc(Cl)cc2)C[C@@H](CO)O1 | 0 | 4 | / | / | / | 74* | 88* | -2 | -20
O=C(COC(=O)CCc1nc2ccccc2c(=O)[nH]1)Nc1ccc(OC(F)(F)F)cc1 | 3 | 0 | 4 | 12 | -1 | 0 | / | / | /
Cc1ccc(N(CC(=O)N2CCn3c2nc2ccccc23)S(=O)(=O)c2c(C)n[nH]c2C)cc1 | -5 | 2 | 4 | -11 | 1 | 3 | / | / | /
O=C(c1ccccc1)N1CCN(CC(O)COc2ccc(Br)cc2)CC1 (stereo not drawn) | -8 | 0 | -1 | -16 | 1 | 71* | 44 | -1 | -12
O=S(=O)(c1ccccc1)N1CCCCC1CCc1ccccc1 (stereo not drawn) | 3 | -3 | 25 | / | / | 19 | / | / | /
N/C(=N\OC(=O)c1cccc(Cl)c1)c1ccccn1 | -43 | -3 | -10 | -78 | 6 | -18 | / | / | /
Cc1ccc(/C=C/C(=O)N2CCCC(C)C2)cc1 (stereo not drawn) | 10 | -2 | 6 | 6 | -4 | 67* | 42 | 0 | 11
Cc1ccc(S(=O)(=O)N2CCN(C(=O)NCc3ccc(F)cc3)CC2)c(C)c1 | -1 | -1 | 8 | 1 | -1 | 68* | 27 | 1 | 1
SMILES | CXCR6 inh | hiPSC survival | CCR6 antagonist | APJ antag | APJ agonist | EBI2 block | EBI2 antag conf | EBI2 agonist | bGal counter
CC1CCN(c2ccc3c(c2)S(=O)(=O)c2cccc(C(=O)NC4CC4)c2C3=O)CC1 | 37 | -3 | 26 | 8 | -2 | -4 | / | / | /
CCCCN(C(=O)CSCC(=O)Nc1ccc(OC)cc1)c1c(N)n(CC(C)C)c(=O)[nH]c1=O | -14 | -1 | -1 | / | / | -10 | / | / | /
COC(=O)c1ccc(CSc2nnc(Nc3ccc(C)cc3)s2)o1 | -5 | -5 | 7 | -30 | -2 | 38* | 48 | 2 | 7
CCOC(=O)C1CCN(CC(=O)Nc2cc(C)nn2-c2nc3ccccc3s2)CC1 | 12 | 6 | 4 | 8 | -3 | 55* | 22 | 1 | -9
CC(=O)/C(=N\Nc1ccccc1)Sc1cccc2cccnc12 | 3 | 4 | 10 | 15 | -4 | 17 | / | / | /
CN(N=Nc1ccc([N+](=O)[O-])cc1)c1ccccc1 | -7 | 0 | 11 | 17 | -2 | 2 | / | / | /
Cc1ccc(/C=C/C(=O)NCc2ccncc2)cc1 | 5 | -2 | 1 | 12 | 0 | 64* | 31 | -1 | -8
O=C(O/N=C\c1ccc(N2CCCCC2)c([N+](=O)[O-])c1)c1ccc(Cl)cc1Cl | 11 | 15 | 14 | 13 | -3 | 51* | 13 | 1 | 7
COc1ccc(/C=C/c2ccc3c(Br)ccc(O)c3n2)cc1 | 9 | 0 | 22 | -1 | -1 | 2 | / | / | /
Clc1cccc(-c2nnc(SC/C=C/c3ccccc3)n2Cc2ccco2)c1 | 12 | -2 | 16 | 7 | -6 | 45* | 35 | -1 | 4
CCOc1ccc(NC(=O)CSc2ccc3nnc(-c4ccccn4)n3n2)cc1 | -2 | 0 | 7 | 17 | -7 | -5 | / | / | /
O=C(/C=C/c1cccs1)N1CCN(c2ccccc2F)CC1 | 8 | 0 | 4 | -19 | -3 | 50* | 52* | 0 | 7
O=C(c1ccco1)N1CCc2[nH]nc(-c3ccc(Cl)cc3)c2C1 | 7 | 0 | 6 | 3 | -2 | 41* | 25 | 0 | 7
